PolyA inhibitor: blocks polyadenylation in yeast reporter cells; S. cerevisiae SKY197-pL101 polyadenylation reporter, beta-gal luminescence; efflux-impaired pdr1/pdr3 knockout yeast; score 100 = 6 SD above DMSO; activity score, % at 12 µM; 0.02% of 300,000 active; AID 1875;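 active means lowest replicate activity score at least 50, where 100 means six control SD above control mean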;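 further: yeast exposed to compound for 9 h at 30 °C; higher score means more reporter readthrough which indicates perturbed polyadenylation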
NALP3 yeast inh: inhibitors of NALP3 inflammasome in yeast; Yeast reconstituted NLRP3/ASC/caspase-1, beta-gal luminescence, 24 h; inhibition, % at 10 µM; 0.39% of 330,000 active;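 active means inhibition of 50% or more; inactive means inhibition below 50%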
Calb FLC: C. albicans growth modulation with fluconazole | C. albicans CaCi-2 (fluconazole-resistant clinical isolate) + fluconazole, Alamar Blue growth, 48 h | growth inhibition, % (test concentration not listed) | 0.57% of 300,000 active | AID 1979;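 active means growth inhibition above about 58% in most replicates, limit read from the data, passing the limit was not always enough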;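 further: all wells also contain fluconazole at 8 µg/ml as a sub-toxic cotreatment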
NALP1 inh: inhibitors of NALP1 inflammasome in yeast; S. cerevisiae NALP1/ASC/caspase-1 growth, X-gal OD620, 72 h; inhibition, % at 10 µM; 0.61% of 280,000 active; in the data active means inhibition mostly above about 24%, no sharp cut-off; inactive means mostly below about 32%
T cruzi inh: T. cruzi replication inhibition; T. cruzi beta-gal in NIH3T3, luminescence, 90 h; inhibition, % (test concentration not listed); 1.4% of 300,000 active;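 active means mean inhibition across valid replicates above about 55%, limit read from the data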;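 further: signal also drops with host cell toxicity which is not excluded here; higher percent means less beta-gal luminescence so fewer parasites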
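Incubation – ≥90 h infection period, 3 h prior cell attachment · System – NIH/3T3 fibroblasts plus reporter T. cruzi · Doses – compound pinned at 50 nL/well, DMSO · Read-out basis – percent inhibition of parasite-derived β-gal signal · Signal – luminescent β-galactosidase signal after 60 min lysis · Also added – 5000 T. cruzi trypomastigotes/well · Medium – Low-serum DMEM with 2% FBS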
Lmaj promast: Leishmania major promastigote growth inhibition; Leishmania major promastigotes, resazurin fluorescence viability; AID 1063; 9% of 200,000 active; inhibition, % at 10 µM; in the data active means inhibition above about 50%;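 further: promastigotes grown with compound for 44 hours at 28 °C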
Numbers stand for hits; – = inactive; ? = inconclusive; · = no result given. This is one part of a sample in which hits are shown more often than they occur.

SMILES	PolyA inhibitor	NALP3 yeast inh	Calb FLC	NALP1 inh	T cruzi inh	Lmaj promast
Cc1ccc2cc(CN(Cc3ccccc3)Cc3nnnn3C3CCCC3)c(=O)[nH]c2c1	–	–	–	–	–	69
Cc1ccc(S(=O)(=O)CC(=O)N2CCN(c3cccc(C(F)(F)F)c3)CC2)cc1	–	–	–	–	–	·
O=C(NCCN1CCc2ccccc2C1)C1CCN(S(=O)(=O)N2CCCCC2)CC1	–	–	–	–	–	81
CC1CCC(NC(=O)c2cc3c(s2)CCCC3)CC1 (configuration not stated)	–	–	–	·	–	·
O=C(c1ccco1)N1N=C2CCCCCC2C1(O)C(F)(F)F (configuration not stated)	–	–	–	–	–	–
O=C(CN1CCC(N2CCCCC2)CC1)N1CCOCC1	–	–	–	–	–	–
O=C1CCC(C(=O)N2CCc3c(Cl)cccc3C2)CN1CCCN1CCOCC1 (configuration not stated)	–	–	–	–	–	·
COC(=O)C1=C(C)N(C)C(C)=C(C(=O)OC)C1c1ccc(F)c(Br)c1	–	–	–	–	–	76
Cc1ccc(OCCCCN2CCc3ccccc3C2)cc1	?	–	–	–	–	·
CN1CC[C@]23c4ccccc4N[C@H]1[C@]21CCN(C)[C@H]3Nc2ccccc21	·	–	·	·	·	·
CCC(=NNC(=O)c1ccc2c(c1)nc(C)n2CC)c1cc(F)ccc1O	·	–	·	·	·	·
O=C(CSc1ncnc2c1nnn2Cc1ccc(F)cc1)NC1CCCCC1	–	–	–	–	79	–
Cc1cc(OCC(=O)NCCO)cc(C)c1Cl	–	–	–	–	–	–
O=C(NCCc1nnc2ccc(NCCCN3CCOCC3)nn12)c1ccccc1F	–	–	–	–	–	·
CCOC(=O)c1cn(CC(=O)Nc2cccc(F)c2)nn1	–	–	–	21	–	–
O=C(Nc1cccc(-c2nc3ccccc3[nH]2)c1)c1ccco1	–	–	–	–	–	–
CCCn1c(-c2cccs2)nc2ccccc21	–	–	–	–	–	–
Cc1cc(N)ccc1N1CCCC1	–	–	–	–	–	57.5
O=C(NCCc1nnc2ccc(NCc3cccnc3)nn12)c1ccccc1F	–	–	–	–	–	–
CCN(CC)c1nc(SCCOC(=O)Nc2ccccc2)nc(N(CC)CC)n1	–	–	–	–	68	–
CCOc1ccc(Nc2nc(N3CCCCC3)nc(N3CCCCC3)n2)cc1	–	–	–	–	–	59
CCNC(=S)NCc1ccco1	–	–	–	–	–	59.3
CCOC(=O)c1cc(-c2ccc(OC)cc2)n(CCC(=O)NC2CCN(Cc3ccccc3)CC2)c1C	–	–	–	–	–	84
CC1CN(C(=S)NC2CCCC2)CC(C)O1 (configuration not stated)	–	–	–	–	–	·
COc1ccccc1NC(=S)N1CCN(C/C=C/c2ccccc2)CC1	–	–	–	–	–	67.3
SMILES	PolyA inhibitor	NALP3 yeast inh	Calb FLC	NALP1 inh	T cruzi inh	Lmaj promast
COC(=O)c1cc2c(ccn2-c2ccc(F)cc2)n1Cc1cccc(OC)c1	–	–	–	–	–	97.9
Fc1ccc(NC(=S)N2CCN(C/C=C/c3ccccc3)CC2)c(F)c1	–	–	–	–	–	81.0
CCOC(=O)c1cnc2c(C)c(C)ccc2c1Nc1ccc(S(=O)(=O)Nc2ncccn2)cc1	–	–	–	–	–	–
Cc1ccc(C(OCC(O)CNC(CO)C(O)c2ccc([N+](=O)[O-])cc2)c2ccccc2)cc1 (configuration not stated)	–	–	–	–	–	·
COC(=O)c1ccc(OC)c(Cn2c(=O)n(C)c(=O)c3sccc32)c1	–	–	–	–	–	·
C/C=C(\C)CN1CCC(n2nccc2NC(=O)c2ccc(OC)cc2)CC1	–	–	–	–	66	·
CCOC(=O)N1CCC(n2c(SCC(=O)Nc3ccccc3OC)nc3ccccc3c2=O)CC1	–	–	–	–	56	–
CNC(=S)N(C)/N=C1/C(=O)N(Cc2c(Cl)cccc2Cl)c2ccccc21	·	–	·	·	·	·
Cc1ccc2cc(CN(Cc3ccc(F)cc3)Cc3nnnn3C3CCCC3)c(=O)[nH]c2c1	?	–	?	–	?	81
Cc1ccc([N+](=O)[O-])cc1-c1[nH]c(-c2ccc(O)c(O)c2)nc1-c1ccccc1	–	–	111.8	–	–	–
Fc1ccc(-c2nc3ccccc3[nH]2)cc1	–	–	–	36	–	–
O=C1NC(=S)N/C1=C/c1cccnc1	–	–	–	·	–	·
Cc1ccc(S(=O)(=O)N2CCN(C(=O)COC(=O)c3ccc(Cl)nc3)CC2)c(C)c1	·	–	·	·	·	·
Cc1ccc(OCCNC(=O)c2cccc(C)c2)cc1	–	–	–	–	–	·
O=C(Cc1c(F)cccc1Cl)Nc1cccc(S(=O)(=O)NC2=NCCCCC2)c1	–	–	–	·	–	·
COc1cc(C)ccc1OCCOCCN(C)Cc1ccccc1	–	–	–	–	–	91
CC1=NN(c2ccc(C)c(C)c2)C(=O)/C1=C\C=C\c1ccc([N+](=O)[O-])o1	–	–	–	–	–	98
CCCCC(c1nnnn1Cc1ccco1)N1CCN(C(=O)c2ccco2)CC1 (configuration not stated)	–	–	–	–	–	59
COc1ccc(/C=C/C(=O)c2cc(Br)ccc2OC(=O)c2ccco2)cc1OC	–	–	?	–	–	78.6
O=C(COc1ncnc2ccccc12)Nc1cccc(S(=O)(=O)N2CCOCC2)c1	–	–	–	–	–	–
CCC(C)(C)n1nnnc1C(c1ccc2ncccc2c1)N1CCN2CCCC2C1 (configuration not stated)	–	–	–	–	–	69.7
COCC1CCN(Cc2nc(-c3ccc4c(c3)OCO4)no2)C1 (configuration not stated)	–	–	–	–	–	–
OC(COC(c1ccc(Cl)cc1)c1ccc(Cl)cc1)CN1CCCC1 (configuration not stated)	–	–	–	–	–	100
O=C(c1nc2ncccn2n1)N1CCc2ccccc2C1	–	–	–	–	–	91
C=CCC(=O)N1CCCC(C(=O)c2ccc(Cl)cc2)C1 (configuration not stated)	–	–	–	–	–	·
CCC1CCCCN1S(=O)(=O)c1ccc(S(=O)(=O)N(Cc2cccs2)C2CC2)cc1 (configuration not stated)	–	–	–	–	–	100.2
